This is an account of results in ChEMBL document CHEMBL4028818, “Tricyclic 4,4-dimethyl-3,4-dihydrochromeno[3,4-d]imidazole derivatives as microsomal prostaglandin E2 synthase-1 (mPGES-1) inhibitors: SAR and in vivo efficacy in hyperalgesia pain model” (Bioorg Med Chem Lett, 2017).

Broadly, the IC50 is the concentration that inhibits the measured activity by half. Broadly, the inhibition is the drop in the measured response relative to a control, in per cent.

Type in all cases: cell-based
For test [1], the target named is T1, Prostaglandin E synthase (Homo sapiens, UniProt O14684).
T1 sequence (O14684 whole entry): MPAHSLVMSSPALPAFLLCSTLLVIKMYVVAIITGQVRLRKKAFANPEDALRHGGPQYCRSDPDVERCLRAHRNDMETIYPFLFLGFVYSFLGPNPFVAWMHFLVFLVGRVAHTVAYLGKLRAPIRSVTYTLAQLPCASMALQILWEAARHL
Description: Inhibition of recombinant human mPGES-1 expressed in CHO cells assessed as reduction in PGE2 formation using PGH2 a substrate preincubated for 10 mins followed by substrate addition measured after 1 min. In short, it runs like this: (§1)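 mPGES-1 enzyme inhibition. % inhibition values are means of two experiments in duplicate. IC50 values were derived from graphs of at least two experiments in duplicate.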

Test [2] addresses T2, Prostaglandin E synthase (Homo sapiens) (UniProt O14684).
T2 sequence (whole entry): T1 sequence (O14684 whole entry)
Description: Inhibition of recombinant human mPGES-1 expressed in CHO cells assessed as reduction in PGE2 formation at 1 uM using PGH2 a substrate preincubated for 10 mins followed by substrate addition measured after 1 min relative to control. The method in brief: as §1

In test [3] the target is T2, Prostaglandin E synthase (Homo sapiens). Description: Inhibition of recombinant human mPGES-1 expressed in CHO cells assessed as reduction in PGE2 formation at 10 uM using PGH2 a substrate preincubated for 10 mins followed by substrate addition measured after 1 min relative to control. The method in brief: as §1
The target in test [4] is T1, Prostaglandin E synthase. The test is described as follows: Inhibition of mPGES-1 in human A549 cells assessed as decrease in IL1beta induced PGE2 release preincubated for 30 mins followed by IL-1beta addition after 16 to 20 hrs by HTRF method. On the technique in general: In TR-FRET formats the signal depends on donor and acceptor labels being close together.

On to `Cc1cnc(C#Cc2ccc3c(c2)OC(C)(C)c2[nH]c(-c4c(F)cccc4Cl)nc2-3)s1`, for which the IC50 at Prostaglandin E synthase [1] came to 465 nM.

As for `Cc1csc(NC(=O)c2ccc3c(c2)OC(C)(C)c2nc(-c4c(F)cccc4Cl)[nH]c2-3)n1`, the inhibition in test [2] was 52.8%; in test [3], 67.2%.

As for `CC1(C)Oc2cc(C#Cc3cc(F)ccc3C(F)(F)F)ccc2-c2[nH]c(-c3c(F)cccc3Cl)nc21`, the results for the IC50 on Prostaglandin E synthase [1] and on Prostaglandin E synthase [4] were 21 nM and 706 nM, respectively.

`CC1(C)Oc2cc(Cl)ccc2-c2[nH]c(-c3c(Br)cccc3Br)nc21`: the inhibition in test [2] is 74%; in test [3], 89%. Moreover, the IC50 at Prostaglandin E synthase [1] was 325 nM.

As for `CC1(C)Oc2cc(C#Cc3cc(C(F)(F)F)ccc3Cl)ccc2-c2nc(-c3c(Cl)cncc3Cl)[nH]c21`, the IC50 at Prostaglandin E synthase [1] turned out to be 33.1 nM.

Regarding `CC1(C)Oc2cc(C#Cc3ccccc3C(F)(F)F)ccc2-c2nc(-c3c(Cl)cncc3Cl)[nH]c21`, at Prostaglandin E synthase [1], the IC50 was found to be 81.3 nM.

As to `CC1(C)Oc2cc(C#Cc3ccc(Cl)cc3)ccc2-c2nc(-c3c(F)cccc3Cl)[nH]c21`, the IC50 on Prostaglandin E synthase [1] worked out at 38.2 nM.

On to `CC1(C)Oc2cc(C#Cc3ccccc3)ccc2-c2nc(-c3c(F)cccc3Cl)[nH]c21`, for which the IC50 at Prostaglandin E synthase [1] was 83 nM.

As to `CC1(C)Oc2cc(Br)ccc2-c2[nH]c(-c3c(Br)cccc3Br)nc21`, the inhibition in test [2] was found to be 68.6%; in test [3] it was 92%. The IC50 at Prostaglandin E synthase [1] is 710 nM.

`CC1(C)Oc2nc(C#Cc3ccccc3C(F)(F)F)ccc2-c2nc(-c3c(F)cccc3Cl)[nH]c21`: the IC50 at Prostaglandin E synthase [1] is 407 nM.

As to `CC1(C)Oc2cc(C#Cc3cc(C(F)(F)F)ccc3F)ccc2-c2nc(-c3c(F)cccc3Cl)[nH]c21`, the values for the IC50 on Prostaglandin E synthase [1] and on Prostaglandin E synthase [4] were 25 nM and 461 nM, respectively.

As for `CC1(C)Oc2cc(I)ccc2-c2[nH]c(-c3c(F)cccc3Cl)nc21`, the inhibition in test [2] was found to be 44.3%; in test [3], 84.2%.

`CC1(C)Oc2cc(C#Cc3ccccc3OC(F)(F)F)ccc2-c2[nH]c(-c3c(C#N)cccc3C#N)nc21`: the IC50 on Prostaglandin E synthase [1] is 11.8 nM; at Prostaglandin E synthase [4] it was 267 nM.

Consider `CC1(C)Oc2cc(C(=O)Nc3ccc(Cl)c(F)c3)ccc2-c2[nH]c(-c3c(F)cccc3Cl)nc21`, for which the inhibition in test [2] stood at 83.5%; in test [3] it was 84.5%. In addition, the IC50 on Prostaglandin E synthase [1] came out at 187 nM.

Turning to `CC1(C)Oc2cc(C#Cc3ccccc3)ccc2-c2[nH]c(-c3c(C#N)cccc3C#N)nc21`, the IC50 at Prostaglandin E synthase [1] came out at 24.8 nM; on Prostaglandin E synthase [4], 984 nM.

Consider `CC1(C)Oc2cc(C#Cc3c(Cl)cccc3Cl)ccc2-c2nc(-c3c(F)cccc3Cl)[nH]c21`, for which the IC50 on Prostaglandin E synthase [1] is 11.2 nM.

On to `CC1(C)Oc2cc(C#Cc3ccc(C(F)(F)F)cn3)ccc2-c2nc(-c3c(F)cccc3Cl)[nH]c21`, for which the IC50 on Prostaglandin E synthase [1] came to 320 nM.

With `CC1(C)Oc2cc(C(=O)Nc3ccc(C(F)(F)F)cc3)ccc2-c2[nH]c(-c3c(F)cccc3Cl)nc21`, the inhibition in test [2] came out at 86.7%; in test [3], 92.9%. Besides, at Prostaglandin E synthase [1], the concentration for half-maximal inhibition (IC50) stood at 252 nM.

Consider `CC1(C)Oc2cc(C#Cc3ccccc3Cl)ccc2-c2nc(-c3c(F)cccc3Cl)[nH]c21`, for which, at Prostaglandin E synthase [1], the IC50 stood at 64.7 nM.

For `CC1(C)Oc2cc(C#Cc3cccc(C(F)(F)F)c3)ccc2-c2nc(-c3c(F)cccc3Cl)[nH]c21`, the IC50 at Prostaglandin E synthase [1] was determined as 29.3 nM.

As to `CC1(C)Oc2cc(C#Cc3c(F)cccc3C(F)(F)F)ccc2-c2[nH]c(-c3c(F)cccc3Cl)nc21`, the figures for the IC50 at Prostaglandin E synthase [1] and on Prostaglandin E synthase [4] were 12.3 nM and 691 nM, respectively.

Regarding `CC1(C)Oc2cc(-c3ccc(C(F)(F)F)cc3)ccc2-c2[nH]c(-c3c(F)cccc3Cl)nc21`, the results for the inhibition in test [2] and in test [3] were 81.4% and 83.3%, respectively. Moreover, the IC50 on Prostaglandin E synthase [1] came out at 191 nM.

As to `CC1(C)Oc2cc(C#Cc3c(F)cccc3C(F)(F)F)ccc2-c2nc(-c3c(C#N)cccc3C#N)[nH]c21`, the IC50 at Prostaglandin E synthase [1] was 12.7 nM; at Prostaglandin E synthase [4], 836 nM.

As for `CC1(C)Oc2cc(C#Cc3ccc(Cl)cc3C(F)(F)F)ccc2-c2nc(-c3c(F)cccc3Cl)[nH]c21`, the figures for the IC50 at Prostaglandin E synthase [1] and at Prostaglandin E synthase [4] were 7.76 nM and 2830 nM, respectively.

For `CC1(C)Oc2cc(C#Cc3cc(C(F)(F)F)ccc3Cl)ccc2-c2nc(-c3c(C#N)cccc3C#N)[nH]c21`, the IC50 was 3.89 nM at Prostaglandin E synthase [1] and 1200 nM at Prostaglandin E synthase [4].

For `CC1(C)Oc2cc(Br)ccc2-c2[nH]c(-c3c(F)cccc3Cl)nc21`, the inhibition in test [2] was found to be 40.8%; in test [3] it was 94.1%.

With `CC1(C)Oc2cc(C(=O)NC3CCCCC3)ccc2-c2nc(-c3c(F)cccc3Cl)[nH]c21`, the inhibition in test [2] came out at 56%; in test [3] it was 68%.

For `CC1(C)Oc2cc(C#Cc3ccc(C(F)(F)F)cc3)ccc2-c2[nH]c(-c3c(F)cccc3Cl)nc21`, the IC50 on Prostaglandin E synthase [1] is 61.8 nM.

For the compound `CC1(C)Oc2cc(C#Cc3cncnc3)ccc2-c2nc(-c3c(F)cccc3Cl)[nH]c21`, at Prostaglandin E synthase [1], the IC50 was found to be 797 nM.

For the compound `CC1(C)Oc2cc(C#Cc3ccccc3OC(F)(F)F)ccc2-c2[nH]c(-c3c(F)cccc3Cl)nc21`, the IC50 on Prostaglandin E synthase [1] came to 19.9 nM; on Prostaglandin E synthase [4] it was 578 nM.

For `CC1(C)Oc2cc(-c3nc(C4CC4)no3)ccc2-c2[nH]c(-c3c(F)cccc3Cl)nc21`, the results for the inhibition in test [2] and in test [3] were 89% and 98.6%, respectively.

As to `CC1(C)Oc2nc(C#Cc3c(F)cccc3C(F)(F)F)ccc2-c2nc(-c3c(F)cccc3Cl)[nH]c21`, the values for the inhibition in test [2] and in test [3] were 75% and 76%, respectively.

For the compound `CC1(C)Oc2cc(C#Cc3cc(Cl)ccc3Cl)ccc2-c2nc(-c3c(C#N)cccc3C#N)[nH]c21`, the IC50 worked out at 12.7 nM on Prostaglandin E synthase [1] and 2320 nM at Prostaglandin E synthase [4].

Take `CC1(C)Oc2cc(C#Cc3ccccc3C(F)(F)F)ccc2-c2nc(-c3c(F)cncc3Cl)[nH]c21`: the IC50 at Prostaglandin E synthase [1] worked out at 170 nM.

As for `CC1(C)Oc2cc(C#Cc3ccc(F)c(C(F)(F)F)c3)ccc2-c2nc(-c3c(F)cccc3Cl)[nH]c21`, the IC50 on Prostaglandin E synthase [1] is 29.6 nM; at Prostaglandin E synthase [4], 1250 nM.

Consider `CC1(C)Oc2cc(C#Cc3ccc(C(F)(F)F)cc3Cl)ccc2-c2nc(-c3c(F)cccc3Cl)[nH]c21`, for which, on Prostaglandin E synthase [1], the IC50 is 28.2 nM.

As to `CC1(C)Oc2cc(C#Cc3cccc(Cl)c3Cl)ccc2-c2nc(-c3c(F)cccc3Cl)[nH]c21`, at Prostaglandin E synthase [1], the IC50 worked out at 35.5 nM.

As for `CC1(C)Oc2cc(C(=O)Nc3cccc(C(F)(F)F)c3)ccc2-c2[nH]c(-c3c(F)cccc3Cl)nc21`, the inhibition in test [2] amounted to 70.4%; in test [3] it was 83.6%.

For `CC1(C)Oc2cc(C#Cc3ccc(C(F)(F)F)cc3Cl)ccc2-c2nc(-c3c(F)cncc3Cl)[nH]c21`, at Prostaglandin E synthase [1], the IC50 was found to be 73.9 nM.

With `CC1(C)Oc2cc(C#Cc3cc(F)ccc3C(F)(F)F)ccc2-c2nc(-c3c(Cl)cncc3Cl)[nH]c21`, at Prostaglandin E synthase [1], the IC50 stood at 31.5 nM.

Turning to `CC1(C)Oc2nc(C#Cc3cc(C(F)(F)F)ccc3Cl)ccc2-c2nc(-c3c(F)cccc3Cl)[nH]c21`, the inhibition was found to be 65% in test [2] and 63% in test [3].

For `CC1(C)Oc2cc(-c3ccc(Cl)cc3)ccc2-c2[nH]c(-c3c(F)cccc3Cl)nc21`, the inhibition in test [2] stood at 76%; in test [3], 94.8%.

For the compound `CC1(C)Oc2cc(-c3ccc(OC(F)(F)F)cc3)ccc2-c2[nH]c(-c3c(F)cccc3Cl)nc21`, the inhibition in test [2] worked out at 70.1%; in test [3] it was 86.9%.

`CC1(C)Oc2cc(C#Cc3ccccc3C(F)(F)F)ccc2-c2[nH]c(-c3c(F)cccc3Cl)nc21`: the IC50 on Prostaglandin E synthase [1] was determined as 15.6 nM; on Prostaglandin E synthase [4], 693 nM.

Turning to `CC1(C)Oc2cc(C#Cc3cc(Cl)ccc3Cl)ccc2-c2[nH]c(-c3c(F)cccc3Cl)nc21`, the IC50 worked out at 9.3 nM at Prostaglandin E synthase [1] and 1420 nM at Prostaglandin E synthase [4].

For `CC1(C)Oc2cc(-c3nc4ccccc4[nH]3)ccc2-c2nc(-c3c(F)cccc3Cl)[nH]c21`, the values for the inhibition in test [2] and in test [3] were 12.2% and 75.5%, respectively.

Take `CC1(C)Oc2cc(C#Cc3cccc(Cl)c3)ccc2-c2nc(-c3c(F)cccc3Cl)[nH]c21`: the IC50 at Prostaglandin E synthase [1] came to 39.2 nM.

As for `CC1(C)Oc2cc(C#Cc3ccncc3F)ccc2-c2nc(-c3c(F)cccc3Cl)[nH]c21`, the IC50 at Prostaglandin E synthase [1] was found to be 641 nM.
